High-throughput results as filed in PubChem BioAssay.
A selection: hits, their analogues and other compounds. The true share with any hit is near 2.9%.
ADAM17 inh = ADAM17 inhibitors, primary screen, biochemical, QFRET; inhibition, % at 6.95 µM; AID 720648, 2013; Disintegrin and metalloproteinase domain-containing protein 17 (Homo sapiens), P78536; recombinant ADAM17, EDANS/DABCYL FRET peptide cleavage; 0.83% of 370,000 active;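 active = inhibition above the mean of compounds lying between control limits plus 3 SD, set per campaign, cut at about 8.5% in these data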;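 note: 0% = DMSO-only wells as the low control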
CendR NRP1 mod = modulators of CendR peptide binding to NRP-1, primary screen, biochemical, fluorescence polarization, uHTS | inhibition, % at 25 µM | AID 602438, 2012 | FAM-RPARPAR peptide binding to NRP-1 | Neuropilin-1 (Homo sapiens), O14786 | 0.85% of 360,000 active;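 active = inhibition or corrected inhibition above about 18%, plus a signal ratio from 0.5 to 1.5, limit read from the data, passing the limit was not always enough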
Target sequence (O14786 whole entry, looked up): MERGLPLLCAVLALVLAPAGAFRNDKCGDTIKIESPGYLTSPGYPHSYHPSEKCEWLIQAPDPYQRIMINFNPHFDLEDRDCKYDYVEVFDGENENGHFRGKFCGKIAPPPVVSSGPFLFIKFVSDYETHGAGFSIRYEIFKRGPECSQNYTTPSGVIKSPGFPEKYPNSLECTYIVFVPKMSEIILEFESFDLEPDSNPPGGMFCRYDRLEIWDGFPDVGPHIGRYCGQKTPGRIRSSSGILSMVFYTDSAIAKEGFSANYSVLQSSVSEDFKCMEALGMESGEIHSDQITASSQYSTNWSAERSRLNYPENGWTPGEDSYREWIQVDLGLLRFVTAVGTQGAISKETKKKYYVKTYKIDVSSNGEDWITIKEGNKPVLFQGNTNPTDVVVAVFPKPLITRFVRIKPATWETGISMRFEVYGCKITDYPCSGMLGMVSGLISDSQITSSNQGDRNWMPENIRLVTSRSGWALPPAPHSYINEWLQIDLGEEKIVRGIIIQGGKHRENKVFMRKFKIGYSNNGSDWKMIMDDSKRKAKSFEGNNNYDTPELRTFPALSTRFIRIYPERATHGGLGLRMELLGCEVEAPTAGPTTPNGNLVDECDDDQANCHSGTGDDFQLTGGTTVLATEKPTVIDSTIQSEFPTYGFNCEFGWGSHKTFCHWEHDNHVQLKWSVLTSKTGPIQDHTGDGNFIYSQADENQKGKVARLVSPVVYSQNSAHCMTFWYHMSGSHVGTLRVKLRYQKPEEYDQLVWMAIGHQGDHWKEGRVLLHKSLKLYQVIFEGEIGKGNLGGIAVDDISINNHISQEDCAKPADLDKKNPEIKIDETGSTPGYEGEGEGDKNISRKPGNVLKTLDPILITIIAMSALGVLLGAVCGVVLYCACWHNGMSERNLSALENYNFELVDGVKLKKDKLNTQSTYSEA
FAS-TE inh = FAS thioesterase domain inhibitors, primary screen, biochemical, fluorescence intensity, uHTS; recombinant FAS-TE, OMFH fluorogenic substrate, fluorescence endpoint; Fatty acid synthase (Homo sapiens), P49327; 0.67% of 360,000 active; AID 602261, 2012; inhibition, % at 15 µM;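 active = compounds whose normalised, plate-corrected inhibition of enzyme fluorescence in the single-dose primary screen is 50% or more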;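 note: 0% = DMSO with enzyme and 100% = substrate without enzyme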
CaV13 ICDI inh = Disruptors of the CACNA1D IQ motif to Ca2+-dependent inactivation inhibitor domain association, primary screening, Förster resonance energy transfer in intact living … | HEK cells, CFP/YFP FRET ICDI-IQ, plate reader, 10 min; percent FRET-ratio fall versus neutral wells | inhibition, % at 12.3 µM | 0.098% of 340,000 active;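 active = mean replicate inhibition of at least 30% and at least 1% of replicates passing that level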;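 note: 0% = median of the neutral control wells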
Arrestin-AP2 inh = inhibitors of beta-arrestin/AP2 binding, primary screen, biochemical, GPCR trafficking, flow cytometry | FITC-arrestin peptide / GST-AP2 beads; AP2 beta2 appendage carries R879A mutation | inhibition, % at 10 µM | 0.31% of 340,000 active | AID 504490, 2011;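 active = inhibition above a set limit, near 3 SD of compounds lacking own fluorescence, cut at about 54% in these data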;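 note: plate controls were DMSO wells for no effect and 5 µM unlabelled arrestin peptide for full effect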
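System: GST-AP2 R879A bound to glutathione beads, E. coli-expressed. Also added: 50 nM FITC-arrestin peptide. Schedule: compound with beads 12 min RT, then probe 1 h RT. Signal: bead flow cytometry, FITC channel. Read-out basis: percent response.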
ADAM10 inh = human ADAM10 inhibitors, primary screen, biochemical, QFRET, HTS; Disintegrin and metalloproteinase domain-containing protein 10 (Homo sapiens), O14672; recombinant ADAM10, EDANS/DABCYL FRET peptide cleavage, 3 h; inhibition, % at 7 µM; 0.62% of 370,000 active;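 active = inhibition above a per-campaign cutoff equal to the mean of compounds falling between control-based bounds plus 3 SD, cut at about 20% in these data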;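 note: 0% = DMSO wells while the 100% control is not disclosed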
FAS-TE conf = FAS thioesterase domain inhibitors, confirmation, biochemical, fluorescence intensity, single concentration | shares compounds with FAS-TE inh | recombinant FAS-TE, OMFH fluorogenic substrate | inhibition, % at 15 µM | 45% of 2,300 active;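 active = compounds inhibiting the enzyme by at least 50% at 15 µM in any one of the replicates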;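 note: 0% = enzyme with DMSO only and 100% = wells lacking enzyme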
ADAM10 confirm = human ADAM10 inhibitors, confirmation, biochemical, QFRET, triplicate; ADAM10 QFRET peptide cleavage, EDANS fluorescence; shares compounds with ADAM10 inh; inhibition, % at 6.95 µM; 1% of 2,100 active; AID 743208, 2013;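 active = inhibition above about 20% chosen separately for each screening run, limit read from the data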;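 note: 0% = DMSO wells and 100% = marimastat wells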
ADAM17 counter = ADAM17 inhibitors, counter-screen for ADAM10 exosite inhibitor project, biochemical, QFRET, high throughput; AID 743214, 2013; shares compounds with ADAM10 inh; inhibition, % at 6.95 µM; 0.5% of 2,100 active; ADAM17 QFRET peptide cleavage, EDANS fluorescence;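 active = mean triplicate inhibition above the solvent-only control wells' mean plus 3 SD, cut at about 12% in these data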;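 note: 0% = DMSO wells and 100% = marimastat wells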
ADAM10 counter = ADAM10 inhibitors, counter-screen for ADAM17 exosite inhibitor project, biochemical, FRET, human ADAM10 | shares compounds with ADAM17 inh | recombinant ADAM10, EDANS/DABCYL FRET peptide cleavage, 3 h | inhibition, % at 6.95 µM | 47% of 2,900 active | AID 743256, 2014;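 active = mean inhibition over the triplicate runs exceeds the activity threshold set in the earlier primary screen, cut at about 20% in these data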;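 note: 0% = DMSO wells and 100% = marimastat wells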
ADAM17 confirm = ADAM17 inhibitors, hit retest, confirmation, biochemical, QFRET peptide cleavage | shares compounds with ADAM17 inh | recombinant ADAM17, EDANS/DABCYL QFRET peptide cleavage | inhibition, % at 6.95 µM | 65% of 2,900 active | AID 743257, 2014;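 active = mean inhibition across replicates above the hit cutoff set in the primary screen, cut at about 8.5% in these data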;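 note: 0% = DMSO wells and 100% = marimastat wells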
Active calls of the source: *; / = not tested or not shown.

SMILES	ADAM17 inh	CendR NRP1 mod	FAS-TE inh	CaV13 ICDI inh	Arrestin-AP2 inh	ADAM10 inh	FAS-TE conf	ADAM10 confirm	ADAM17 counter	ADAM10 counter	ADAM17 confirm
OC(c1ccccc1)c1nc(-c2ccc(F)c(Cl)c2)cs1 (centres undefined)	4	3	32	-4	/	17	/	/	/	/	/
CC(C)C[C@@H](CO)N(Cc1ccccc1)S(=O)(=O)N(Cc1ccccc1)[C@H](CO)CC(C)C	/	-1	30	/	7	/	/	/	/	/	/
CC(C)(C)NS(=O)(=O)c1ccc(NC(=O)C(Sc2ccccc2)c2ccccc2)cc1 (centres undefined)	19*	0	40	-5	23	41*	/	7	3	44*	22*
COc1cccc(N(C)C(=O)[C@@H](C2CC2)[C@@H](O)c2ccc3ccccc3c2)c1	1	/	/	/	/	10	/	/	/	/	/
CCCCCCn1c(=O)n2n(c1=O)[C@@H]1CN(S(=O)(=O)c3ccc(C)cc3)C[C@]1(O)[C@@H](OC(=O)NCc1ccccc1F)C2	5	-6	18	-5	/	8	/	/	/	/	/
COC(=O)[C@]12C[C@H](CC(=O)N3CCN(C(=O)c4ccco4)CC3)C(=O)N(Cc3cccc4ccccc34)C1=C[C@H](C(C)C)O[C@@H]2C1CC1	-3	/	/	/	/	6	/	/	/	/	/
O=C(COc1cccc(Oc2ccccc2)c1)Nc1ccc(SC(F)F)cc1	10*	-3	81*	-5	-4	18	55*	/	/	32*	18*
O=C(OCc1csc(Nc2ccccc2)n1)c1ccc(Cl)cc1	12*	3	52*	-6	-2	24*	14	11	4	45*	18*
CCOC(=O)[C@H]1[C@H]2COc3cc(OC)ccc3[C@@H]2N2C(=O)CN(Cc3ccccc3)C(=O)[C@@]12C	5	12	-1	-10	-3	-4	/	/	/	/	/
CCn1c(SCC(=O)Nc2ncc(C(F)(F)F)cc2Cl)nnc1-c1cccc(C)c1	10.0*	-14	80*	-6	-6	4	81*	/	/	1	2
CC(C)(C)c1cc(C(=O)NNc2cc(C(F)(F)F)ccc2Cl)n(Cc2ccccc2)n1	10*	-16	54*	-4	5	19	15	/	/	27*	10*
CCCCCCCOC(=O)C1=C(C)Nc2ncnn2C1c1cccs1 (centres undefined)	0	-4	1	-4	1	1	/	/	/	/	/
O=C(c1ccncc1)N(c1ccc2oc3c(c2c1)CCCC3)S(=O)(=O)c1ccc(F)cc1	8.8*	-3	65*	-18	1	17	43	/	/	9	7
N#Cc1c(-c2ccccc2)c(-c2ccccc2)nn(CC(=O)NNC(=O)Nc2ccc(Cl)c(Cl)c2)c1=O	15*	3	69*	/	-1	9	48*	/	/	27*	18*
CC(NC(=O)COC(=O)c1cc(NS(=O)(=O)c2ccc(Cl)c([N+](=O)[O-])c2)ccc1O)C1CC2CCC1C2 (centres undefined)	8.8*	-16	53*	-5	-6	22*	51*	9	2	38*	17*
COCCNC(=O)C1(C)CCN(C(=O)c2cccnc2Oc2ccccc2)C1 (centres undefined)	-3	7	-6	-9	/	-7	/	/	/	/	/
CC(=O)N1CC(C)Sc2ccc(S(=O)(=O)NCCc3ccccc3)cc21 (centres undefined)	6	10	1	-2	17	-2	/	/	/	/	/
C[C@H](CO)N1C[C@H](C)[C@@H](CN(C)C(=O)Nc2ccccc2)Oc2c(NC(=O)Nc3ccc(C(F)(F)F)cc3)cccc2C1=O	12*	9	83*	-4	4	26*	92*	2	0	37*	19*
Cc1ccc(S(=O)(=O)Nc2ccc(-c3csc(-c4ccccc4)n3)cc2)cc1	15*	-6	72*	-5	18	31*	27	19	6	24*	20*
CC(C)(C)OC(=O)NCCCC[C@H](NC(=O)c1[nH]cnc1C(=O)Nc1ccccc1)C(=O)OC(C)(C)C	11*	21*	69*	-10	-6	36*	80*	4	2	44*	22*
O=C(OCCN1CCN(C2CN(Cc3cn(Cc4ccccc4Cl)nn3)S(=O)(=O)C2)CC1)c1cccs1 (centres undefined)	-3	/	/	/	/	0	/	/	/	/	/
Cc1ccccc1NC(=O)C(C)OC(=O)C1CCCO1 (centres undefined)	-3	11	-7	2	/	-6	/	/	/	/	/
CCCCCCC(=O)NC1CCCCN(Cc2cccc(Cl)c2)C1=O (centres undefined)	2	/	/	/	/	4	/	/	/	/	/
CCCCCCCCOC(=O)C1=C(C)Nc2nnnn2C1c1cccs1 (centres undefined)	10*	-6	62*	-8	21	20*	41	8	3	21*	8
O=c1[nH]c2cc(Br)c(Br)nc2[nH]1	0	/	/	/	/	-7	/	/	/	/	/
Cc1nc(C(=O)Nc2ccc(Cl)cc2)sc1C1(C)CC(c2cccc([N+](=O)[O-])c2)=NO1 (centres undefined)	1	2	30	13	9	2	/	/	/	/	/
CC(C)C(=O)NC(c1ccccc1)c1cc([N+](=O)[O-])c2cccnc2c1O (centres undefined)	8	0	5	-6	1	20*	/	10	4	/	/
